Assay [1] relates to Cryptococcus neoformans. Put plainly: Antifungal activity against Cryptococcus neoformans 28JF assessed as reduction in cell viability at 1.9 uM after 6 to 72 hrs by MTT assay. It is filed as functional. (In general: Tetrazolium dyes change colour on reduction, which living cells bring about.)
Assay [2] concerns Cryptococcus neoformans. Description: Antifungal activity against Cryptococcus neoformans F10 assessed as reduction in cell viability at 1.9 uM after 6 to 72 hrs by MTT assay. Type of assay: functional.
Assay [3] concerns Cryptococcus neoformans. Put plainly: Antifungal activity against Cryptococcus neoformans WP assessed as reduction in cell viability at 1.9 uM after 6 to 72 hrs by MTT assay. Type of assay: functional.
Assay [4] relates to Cryptococcus neoformans. Description: Antifungal activity against Cryptococcus neoformans ATCC 28957 assessed as reduction in cell viability at 1.9 uM after 6 to 72 hrs by MTT assay. It is filed as functional.
Assay [5] concerns Cryptococcus neoformans. Description: Antifungal activity against Cryptococcus neoformans CN31 assessed as reduction in cell viability at 1.9 uM after 6 to 72 hrs by MTT assay. Type of assay: functional.
Assay [6] relates to Cryptococcus neoformans. Description: Antifungal activity against Cryptococcus neoformans LMM820 assessed as reduction in cell viability at 26 uM after 6 to 72 hrs by MTT assay. It is filed as functional. A digest of the protocol:
(§1)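 Time-kill setup: colonies from two 48 h, 35°C SDA passages were suspended in saline to 70% transmittance at 530 nm. They were then diluted to 1-5 x10^3 cells/mL in RPMI with L-glutamine buffered to pH 7.0 with 0.165 M MOPS. Plates were incubated at 35°C for 0-72 h, then MTT (5.0 mg/mL) was added for 3 h. After isopropanol, absorbance was read at 490 nm. Drug-free controls were included, results were confirmed by SDA colony counts, and assays were run in triplicate.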

In assay [7] the test system is Cryptococcus gattii species complex. Description: Antifungal activity against Cryptococcus gattii 23/10993 assessed as reduction in cell viability at 26 uM after 6 to 72 hrs by MTT assay. Type of assay: functional, Cryptococcus bacillisporus. In a few lines: as §1
Assay [8] concerns Cryptococcus neoformans. Description: Antifungal activity against Cryptococcus neoformans ATCC 62066 assessed as reduction in cell viability at 26 uM after 6 to 72 hrs by MTT assay. Type of assay: functional. A digest of the protocol:
as §1

Assay [9] relates to Cryptococcus neoformans. Put plainly: Antifungal activity against Cryptococcus gattii ATCC 24065 assessed as reduction in cell viability at 26 uM after 6 to 72 hrs by MTT assay. It is filed as functional, Cryptococcus bacillisporus. A digest of the protocol: as §1
Assay [10] deals with Cryptococcus neoformans. Put plainly: Antifungal activity against Cryptococcus neoformans CN31 assessed as reduction in cell viability at 26 uM after 6 to 72 hrs by MTT assay. It is filed as functional. A digest of the protocol: as §1
In assay [11] the test system is Cryptococcus gattii species complex. Put plainly: Antifungal activity against Cryptococcus gattii L24/01 assessed as reduction in cell viability at 26 uM after 6 to 72 hrs by MTT assay. It is filed as functional, Cryptococcus bacillisporus. In a few lines: as §1
For assay [12] the test system is unchanged. Put plainly: Antifungal activity against Cryptococcus gattii ICB181 assessed as reduction in cell viability at 26 uM after 6 to 72 hrs by MTT assay. Type of assay: functional, Cryptococcus bacillisporus. A digest of the protocol: as §1
Assay [13] shares this test system. Put plainly: Antifungal activity against Cryptococcus gattii 135L/03 assessed as reduction in cell viability at 26 uM after 6 to 72 hrs by MTT assay. It is filed as functional, Cryptococcus bacillisporus. In a few lines: as §1
The test system of assay [14] is Cryptococcus neoformans. Description: Antifungal activity against Cryptococcus neoformans 28JF assessed as reduction in cell viability at 26 uM after 6 to 72 hrs by MTT assay. Type of assay: functional. A digest of the protocol: as §1
In assay [15] the test system is Cryptococcus neoformans. Put plainly: Antifungal activity against Cryptococcus neoformans 96806 assessed as reduction in cell viability at 26 uM after 6 to 72 hrs by MTT assay. Type of assay: functional. In a few lines:
as §1

Assay [16] concerns Cryptococcus gattii species complex. Put plainly: Antifungal activity against Cryptococcus gattii LMM818 assessed as reduction in cell viability at 26 uM after 6 to 72 hrs by MTT assay. Type of assay: functional, Cryptococcus bacillisporus. In a few lines:
as §1

The subject of assay [17] is Cryptococcus neoformans. Description: Antifungal activity against Cryptococcus neoformans WP assessed as reduction in cell viability at 26 uM after 6 to 72 hrs by MTT assay. Type of assay: functional. In a few lines:
as §1

The test system of assay [18] is Cryptococcus neoformans. Put plainly: Antifungal activity against Cryptococcus neoformans LMM820 assessed as reduction in cell viability at 0.12 uM after 6 to 72 hrs by MTT assay. It is filed as functional.
The subject of assay [19] is Cryptococcus gattii species complex. Description: Antifungal activity against Cryptococcus gattii L24/01 assessed as reduction in cell viability at 0.12 uM after 6 to 72 hrs by MTT assay. Type of assay: functional, Cryptococcus bacillisporus.
Assay [20] has as its system Cryptococcus neoformans. Put plainly: Antifungal activity against Cryptococcus neoformans F10 assessed as reduction in cell viability at 0.12 uM after 6 to 72 hrs by MTT assay. Type of assay: functional.
Assay [21] deals with Cryptococcus neoformans. Description: Antifungal activity against Cryptococcus neoformans ATCC 24067 assessed as reduction in cell viability at 0.12 uM after 6 to 72 hrs by MTT assay. Type of assay: functional.
The test system of assay [22] is Cryptococcus gattii species complex. Put plainly: Antifungal activity against Cryptococcus gattii 196L/03 assessed as reduction in cell viability at 0.12 uM after 6 to 72 hrs by MTT assay. Type of assay: functional, Cryptococcus bacillisporus.
Assay [23] shares this test system. Put plainly: Antifungal activity against Cryptococcus gattii 547/OTTI-97-PI-10 assessed as reduction in cell viability at 0.12 uM after 6 to 72 hrs by MTT assay. Type of assay: functional, Cryptococcus bacillisporus.
For assay [24], the system named is Cryptococcus neoformans. Put plainly: Antifungal activity against Cryptococcus neoformans 27JF assessed as reduction in cell viability at 0.12 uM after 6 to 72 hrs by MTT assay. It is filed as functional.
In assay [25] the test system is Cryptococcus gattii species complex. Put plainly: Antifungal activity against Cryptococcus gattii L27/01 assessed as reduction in ergosterol content at MIC after 24 hrs by spectrophotometric analysis in presence of amphotericin B. It is filed as functional, organism-based. The conditions noted are these: Cryptococcus bacillisporus. In a few lines:
(§2)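 Pellet washed and weighed, then saponified in 25% ethanolic KOH at 85°C for 1 h. Extracted with water and n-heptane, read at 282 and 230 nm. Ergosterol taken from a standard curve and expressed as % of growth control.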

The test system is the same in assay [26]. Put plainly: Antifungal activity against Cryptococcus gattii 196L/03 assessed as reduction in ergosterol content at MIC after 24 hrs by spectrophotometric analysis in presence of amphotericin B. Type of assay: functional, organism-based. As to conditions: Cryptococcus bacillisporus. In a few lines:
as §2

Assay [27] concerns Cryptococcus neoformans. Put plainly: Antifungal activity against Cryptococcus neoformans LMM820 assessed as reduction in cell viability at 0.9 uM after 6 to 72 hrs by MTT assay. Type of assay: functional.
Assay [28] concerns Cryptococcus neoformans. Description: Antifungal activity against Cryptococcus neoformans ATCC 28957 assessed as reduction in cell viability at 0.9 uM after 6 to 72 hrs by MTT assay. Type of assay: functional.
The test system of assay [29] is Cryptococcus neoformans. Description: Antifungal activity against Cryptococcus neoformans CN31 assessed as reduction in cell viability at 0.9 uM after 6 to 72 hrs by MTT assay. It is filed as functional.
Assay [30] concerns Cryptococcus neoformans. Description: Antifungal activity against Cryptococcus neoformans VM-MCMMPI assessed as reduction in cell viability at 0.9 uM after 6 to 72 hrs by MTT assay. It is filed as functional.
The subject of assay [31] is Cryptococcus neoformans. Put plainly: Post-antifungal activity against Cryptococcus neoformans CN31 assessed as organism required time to achieve cell population of 10^4 cells/ml at 0.9 uM treated for 1 hr by MTT assay in presence of 0.05 uM amphotericin B. Type of assay: functional.
The subject of assay [32] is Cryptococcus neoformans. Description: Antifungal activity against Cryptococcus neoformans 27JF assessed as reduction in cell viability at 0.9 uM after 6 to 72 hrs by MTT assay. Type of assay: functional.

Calls of active or inactive are those of the source. The calls are words filed in the database; no cut-off is given here.

In the case of `C(=N\Nc1nc(-c2ccccc2)cs1)/C1CCCCC1`, the Activity in the assay with Cryptococcus neoformans [1], with Cryptococcus neoformans [2], in the assay with Cryptococcus neoformans [3], in the assay on Cryptococcus neoformans [4] and in the assay on Cryptococcus neoformans [5] was 90% in each case.

Consider `OC(Cn1cncn1)(Cn1cncn1)c1ccc(F)cc1F` [FLUCONAZOLE], for which the Activity (in the assay on Cryptococcus neoformans [6]; in [7]; with Cryptococcus neoformans [8]; in the assay with Cryptococcus neoformans [9]; in the assay with Cryptococcus neoformans [10]; in [11]) was 80% throughout. In addition, the Activity (in assay [12]; in assay [13]; with Cryptococcus neoformans [14]; with Cryptococcus neoformans [15]; in assay [16]; in the assay with Cryptococcus neoformans [17]) was 80% throughout.

Consider `C[C@@H]1[C@H](O)[C@@H](C)/C=C/C=C/C=C/C=C/C=C/C=C/C=C/[C@H](O[C@@H]2O[C@H](C)[C@@H](O)[C@H](N)[C@@H]2O)C[C@@H]2O[C@](O)(C[C@@H](O)C[C@@H](O)[C@H](O)CC[C@@H](O)C[C@@H](O)CC(=O)O[C@H]1C)C[C@H](O)[C@H]2C(=O)O` [AMPHOTERICIN B], for which the Activity (in the assay on Cryptococcus neoformans [18]; in assay [19]; in the assay on Cryptococcus neoformans [20]; in the assay on Cryptococcus neoformans [21]; in [22]; in [23]) was 90% each time. Further, in the assay on Cryptococcus neoformans [24], the Activity worked out at 90%.

As for `COc1ccc(-c2csc(N/N=C(\C)CCO)n2)cc1`, the outcome in assay [25] and in assay [26] was inactive. For the same compound, the Activity in the assay with Cryptococcus neoformans [27], with Cryptococcus neoformans [28], with Cryptococcus neoformans [29], with Cryptococcus neoformans [30] and in the assay on Cryptococcus neoformans [32] was 90% in each case. For the same compound, the Time in the assay on Cryptococcus neoformans [31] came to 2.1 h.

These data come from ChEMBL document CHEMBL3616437, “Thiazole compounds with activity against Cryptococcus gattii and Cryptococcus neoformans in vitro” (Eur J Med Chem, 2015).
